The nature of data set [1]: Inhibition of doxorubicin-induced cell death in Sprague-Dawley rat primary mixed cortical cells at 10 uM after 24 hrs by trypan blue absorbance assay. It counts as functional. A digest of the protocol: (§1)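 Mixed cortical cultures from E15 rat embryos were exposed for 24 h to H2O2, peroxynitrite or doxorubicin (200 μM), with nitrone (10 μM) added at the same time. Cell death was measured by trypan blue absorbance at 590 nm and expressed as % inhibition. Mean ± SEM, N = 10; ANOVA with Bonferroni t test against vehicle.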

For data set [2], the system named is Rotifers. As to the kind of experiment: Protection against doxorubicin-induced toxicity in Rotifers assessed as viability at 10 uM after 24 hrs. The format is functional, Rotifera. A digest of the protocol:
(§2)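 Individually housed Philodina rotifers were exposed for 24 h to H2O2 or doxorubicin (200 μM), with nitrone (10 μM) added at the same time. Read-out was % viable animals. Vehicle controls came from the same stock culture and were run in parallel. Mean ± SEM, N = 10; ANOVA with Bonferroni t test.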

Data set [3] is described as follows: Inhibition of hydrogen peroxide-induced cell death in Sprague-Dawley rat primary mixed cortical cells at 10 uM after 24 hrs by trypan blue absorbance assay. It counts as functional. A digest of the protocol: as §1
Data set [4] in a line: Inhibition of peroxynitrite-induced cell death in Sprague-Dawley rat primary mixed cortical cells at 10 uM after 24 hrs by trypan blue absorbance assay. It counts as functional. A digest of the protocol: as §1
Data set [5] in a line: Critical micellar concentration of the compound. It counts as physicochemical. A digest of the protocol: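 Nitrone solutions in ultrapure water were measured at 25 C by the Wilhelmy plate method with a tensiometer. The cmc was taken as the breakpoint of the plot of surface tension against log concentration.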
The subject of data set [6] is Rotifers. As to the kind of experiment: Protection against hydrogen peroxide-induced toxicity in Rotifers assessed as viability at 10 uM after 24 hrs. It counts as functional, Rotifera. A digest of the protocol: as §2
The species named for data set [7] is Rattus norvegicus. As to the kind of experiment: Induction of Electron transport protein complex 1 in Sprague-Dawley rat cortical mitochondria assessed as reduction of ferric cyanide at 10 uM after 30 mins in presence of EPBNAH.
A short description of data set [8]: Antioxidant activity assessed as ABTS radical scavenging activity assessed as burstlike formation of intensely green colored ABTS radical measured for 30 mins. The format is functional. A digest of the protocol:
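Fenton-initiated ABTS cation radical formation: water, ABTS (1 mM stock), FeSO4 (0.5 mM stock), test compound (1 mM stock in DMSO), reaction started with H2O2 (10 mM stock). Absorbance read at 420 nm every minute over 30 min. Controls got DMSO vehicle, 10% final. Scavenging is seen as suppression of time-dependent radical formation.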

For data set [9], the species on record is Rattus norvegicus. Nature of the data set: Induction of Electron transport protein complex 1 in Sprague-Dawley rat cortical mitochondria assessed as reduction of ferric cyanide at 10 uM after 30 mins in presence of dopamine. A digest of the protocol:
(§3)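 Submitochondrial particles from rat cortical mitochondria were preincubated 30 min with nitrone (10 μM), dopamine, or both. Ferricyanide reduction was then followed from the 440 minus 490 nm difference in the presence of antimycin A and azide at 37.5 C, as a read-out of iron-sulfur cluster N2 activity. Activity is given as nmol/mg protein/min, mean ± SEM, N = 10.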

The species entered for data set [10] is Rattus norvegicus. Nature of the data set: Induction of Electron transport protein complex 1 in Sprague-Dawley rat cortical mitochondria assessed as reduction of ferric cyanide at 10 uM after 30 mins. A digest of the protocol:
as §3

Data set [11] is filed under the species Rattus norvegicus. As to the kind of experiment: Restoration of FCCP-induced decrease of mitochondrial membrane potential in Sprague-Dawley rat forebrain mitochondria at 0.8 uM treated 15 mins before FCCP challenge measured after 30 mins by rhodamine 123 fluorescence assay. It counts as functional. A digest of the protocol: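 Rat forebrain mitochondria respired on 6 mM glutamate/malate at 37.5 C with nitrone. FCCP (0.2 μM) was added at 15 min to partly collapse the potential, and rhodamine 123 fluorescence quenching was recorded directly at 30 min. Potential was calculated by the Scaduto and Grotyohann method. Mean ± SEM of at least four preparations.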

Data set [12] is described as follows: Antioxidant activity assessed as reduction of ABTS radical measured for 30 mins. The format is functional. A digest of the protocol:
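ABTS cation radical at 105 μM final, test compound at 0.5 mM final, DMSO vehicle at 2.5% final in controls. The reaction is started by adding the nitrone, and loss of radical is followed at 420 nm every minute for 30 min. Results are reduced ABTS•+ per 30 min as mean ± SEM, N = 10, compared with vehicle by ANOVA with Bonferroni t test.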

The species entered for data set [13] is Rattus norvegicus. Nature of the data set: Inhibition of water soluble peroxide formation in Sprague-Dawley rat forebrain mitochondria at 0.8 uM after 30 mins by FOX assay. The format is functional. A digest of the protocol: (§4)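 Rat forebrain mitochondria respired on 6 mM glutamate/malate with nitrone at 37.5 C for 30 min, then were put on ice and homogenized in H2SO4. The supernatant was mixed with FeSO4, xylenol orange and sorbitol at 0.07 M H2SO4, held 30 min at 25 C in the dark, and read at 570 nm. Mean ± SEM of at least four independent preparations.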

For data set [14], the system named is Rotifers. As to the kind of experiment: Inhibition of water soluble peroxide formation in Rotifers cultures. The format is functional, organism-based. The following applies: Rotifera; TDE = time-dependent effect.
Data set [15] is filed under the species Rattus norvegicus. Nature of the data set: Inhibition of rotenone-induced electron leakage in Sprague-Dawley rat forebrain mitochondria assessed as NBT reduction at 0.8 uM after 30 mins. The format is functional. A digest of the protocol:
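Forebrain mitochondria from 3-month-old rats, in Tris-KCl phosphate medium at pH 7.4, respired on 6 mM glutamate and 6 mM malate at 37.5 C with nitrone for 30 min. NBT reduction was run with 3 μM rotenone and 3 mM azide, and the formazan was then extracted and measured. Mean ± SEM of at least four independent preparations.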

The nature of data set [16]: Lipophilicity, log K in methanol-water mixture by HPLC. It counts as physicochemical. A digest of the protocol:
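Nitrones in methanol (1.0 mg/mL) were run by reverse-phase C18 HPLC, eluted with MeOH/water from 9:1 to 7:3 v/v at 0.8 mL/min. Retention values were extrapolated to 100% aqueous to give log k'W.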

Data set [17] can be described thus: Solubility in water. It counts as physicochemical.
Data set [18] is filed under the species Rattus norvegicus. Nature of the data set: Inhibition of water soluble peroxide formation in Sprague-Dawley rat forebrain mitochondria at 0.4 uM after 30 mins by FOX assay. The format is functional. A digest of the protocol:
as §4

Each structure is given as a SMILES string. ≈ marks a conversion by molar mass, not a printed value. Calls of active or inactive are those of the source. No cut-off for these calls is given here.

Turning to `CC(C)(CNC(=O)CCC(F)(F)C(F)(F)C(F)(F)C(F)(F)C(F)(F)C(F)(F)F)/[N+]([O-])=C/c1ccc(CNC(=O)[C@H](O)[C@H](O)[C@H](O[C@@H]2O[C@H](CO)[C@H](O)[C@H](O)[C@H]2O)[C@@H](O)CO)cc1`, the inhibition (usually the drop in the measured response relative to a control, in per cent) at 10 µM was determined as 34.9% in [1], 63.4% in [3] and 40.1% in data set [4]. Further, the figures for the Activity in the data set on Rotifers [2] and with Rotifers [6] were 30.6% and 40.6%, respectively. In data set [5], this molecule yielded a CMC of 0.213 mM.
Take `CCCCCCCC(=O)NCc1ccc(/C=[N+](\[O-])C(C)(C)CNC(=O)[C@H](O)[C@H](O)[C@H](O[C@@H]2O[C@H](CO)[C@H](O)[C@H](O)[C@H]2O)[C@@H](O)CO)cc1`: the Activity was determined as 31 nmol/mg/min in the data set filed under Rattus norvegicus [7]; 96.5% in the data set with Rotifers [2]; 96.8 nmol in data set [8]; 110 nmol/mg/min in the data set listed under Rattus norvegicus [9]; 124 nmol/mg/min in the data set listed under Rattus norvegicus [10]; 49.1 nmol in data set [12]. Further, the Activity with Rotifers [6] is 87.6%. Also, the inhibition at 10 µM was 93% in data set [1], 93% in data set [3] and 90.1% in data set [4]. Moreover, the result in the data set filed under Rattus norvegicus [11] was Active. Moreover, the values for the inhibition in the data set filed under Rattus norvegicus [13] and in the data set with Rotifers [14] were 80% and “tde”, respectively. The inhibition result in the data set listed under Rattus norvegicus [15] is “Active”. In [16], the logKw is on record as 2.86. Also, the solubility (commonly how much of the substance goes into solution per volume) in data set [17] was 530 mg/mL (≈ 771 mM).
With `CCCCCCCC(=O)NCC(C)(C)/[N+]([O-])=C/c1ccc(CNC(=O)[C@H](O)[C@H](O)[C@H](O[C@@H]2O[C@H](CO)[C@H](O)[C@H](O)[C@H]2O)[C@@H](O)CO)cc1`, the Activity in the data set filed under Rattus norvegicus [7] came out at 19 nmol/mg/min; in the data set with Rotifers [2], 85.8%; in the data set listed under Rattus norvegicus [9], 79 nmol/mg/min; in the data set filed under Rattus norvegicus [10] it was 116 nmol/mg/min; with Rotifers [6], 83%. For the same molecule, the values for the inhibition at 10 µM in [1], in data set [3] and in data set [4] were 82%, 81% and 61%, respectively. In addition, the inhibition is 20% in the data set filed under Rattus norvegicus [13], “tde” in the data set on Rotifers [14] and 10% in the data set filed under Rattus norvegicus [18]. The inhibition result in the data set listed under Rattus norvegicus [15] was “Active”. Besides, the concentration in solution in data set [17] (solubility) came to 515 mg/mL (≈ 749 mM).
With `CC(C)(CNC(=O)[C@H](O)[C@H](O)[C@H](O[C@@H]1O[C@H](CO)[C@H](O)[C@H](O)[C@H]1O)[C@@H](O)CO)/[N+]([O-])=C/c1ccc(CNC(=O)CCC(F)(F)C(F)(F)C(F)(F)C(F)(F)C(F)(F)C(F)(F)F)cc1`, the inhibition at 10 µM is 32.8% in data set [1], 42.6% in data set [3] and 30.3% in [4]. The Activity with Rotifers [2] turned out to be 46.7%; in [8], 90.7 nmol; in data set [12] it was 42.6 nmol; in the data set on Rotifers [6] it was 30.1%. This molecule also had a CMC in data set [5] of 0.18 mM. The logKw in [16] is given as 4.71. This molecule yielded a solubility in data set [17] of 270 mg/mL (≈ 289 mM).
In the case of `CC(C)(C)/[N+]([O-])=C/c1ccccc1`, the Activity worked out at 13 nmol/mg/min in the data set filed under Rattus norvegicus [7]; 18.7% in the data set with Rotifers [2]; 60 nmol/mg/min in the data set filed under Rattus norvegicus [9]; 107 nmol/mg/min in the data set listed under Rattus norvegicus [10]; 25.6% in the data set on Rotifers [6]. For the same molecule, the figures for the inhibition at 10 µM in [1], in data set [3] and in data set [4] were 24.2%, 25% and 20.6%, respectively. Also, the logKw in data set [16] is 1.62.

Values taken from ChEMBL document CHEMBL1177726, “Amphiphilic amide nitrones: a new class of protective agents acting as modifiers of mitochondrial metabolism” (J Med Chem, 2010).
